These results are taken from ChEMBL document CHEMBL1132295, “Novel euglycemic and hypolipidemic agents. 4. Pyridyl- and quinolinyl-containing thiazolidinediones” (1999).

Test [1] relates to Mus musculus. The experiment in a line: Percentage reduction in plasma glucose after 6 days p.o. dosing at 30 mg/kg in db/db mice. Format: functional. Conditions: route oral. In short, it runs like this: (§1)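 Male C57BL/KsJ-db/db mice, 8 weeks old, 4–6 per group, given compound orally once daily for 6 days; vehicle controls received 0.5% CMC (10 mL/kg); rosiglitazone 30 mg/kg as standard. On the last day, retro-orbital blood was taken 1 h post-dose. Plasma glucose and triglyceride were measured by kits. % reduction = [1 − (TT/OT)/(TC/OC)] × 100, using day-0 and control values; mean ± SE, ANOVA, P<0.05.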

In test [2] the test system is Mus musculus. The test is described as follows: Compound was administered at a dose of 30 mg/kg/day to evaluate the percentage reduction in plasma triglyceride (TG) after 6 days of treatment in db/db mice via oral gavage. Format: functional. In outline:
as §1

Test [3] relates to Mus musculus. The experiment in a line: Compound was administered at a dose of 1 mg/kg/day to evaluate the percentage reduction in plasma glucose(PG) after 14 days of treatment in ob/ob mice via oral gavage.
Test [4] concerns Mus musculus. The test is described as follows: Compound was administered at a dose of 3 mg/kg/day to evaluate the percentage reduction in plasma glucose(PG) after 14 days of treatment in db/db mice via oral gavage.
The subject of test [5] is Mus musculus. The test is described as follows: Compound was administered at a dose of 3 mg/kg/day to evaluate the percentage reduction in plasma glucose(PG) after 14 days of treatment in ob/ob mice via oral gavage.
Test [6] concerns Mus musculus. The test is described as follows: Compound was administered at a dose of 10 mg/kg/day to evaluate the percentage reduction in plasma glucose(PG) after 14 days of treatment in db/db mice via oral gavage.
Test [7] concerns Mus musculus. The experiment in a line: Compound was administered at a dose of 10 mg/kg/day to evaluate the percentage reduction in plasma glucose(PG) after 14 days of treatment in ob/ob mice via oral gavage.
For test [8], the system named is Mus musculus. The experiment in a line: Compound was administered at a dose of 3 mg/kg/day to evaluate the percentage reduction in plasma triglyceride (TG) after 14 days of treatment in db/db mice via oral gavage.
In test [9] the test system is Mus musculus. The experiment in a line: Compound was administered at a dose of 10 mg/kg/day to evaluate the percentage reduction in plasma triglyceride (TG) after 14 days of treatment in db/db mice via oral gavage.
For test [10], the system named is Mus musculus. The experiment in a line: Compound was administered at a dose of 100 mg/kg/day to evaluate the percentage reduction in plasma glucose(PG) after 6 days of treatment in db/db mice via oral gavage. The class given is functional. In short, it runs like this:
as §1

Test [11] has as its system Mus musculus. The test is described as follows: Compound was administered at a dose of 100 mg/kg/day to evaluate the percentage reduction in plasma triglyceride (TG) after 6 days of treatment in db/db mice via oral gavage. Format: functional. In outline:
as §1

Test [12] relates to Mus musculus. The experiment in a line: Compound was administered at a dose of 30 mg/kg/day to evaluate the percentage reduction in plasma glucose(PG) after 14 days of treatment in ob/ob mice via oral gavage.
In test [13] the test system is Mus musculus. The experiment in a line: Compound was administered at a dose of 1 mg/kg/day to evaluate the percentage reduction in plasma triglyceride (TG) after 14 days of treatment in ob/ob mice via oral gavage.
For test [14], the system named is Mus musculus. The experiment in a line: Compound was administered at a dose of 3 mg/kg/day to evaluate the percentage reduction in plasma triglyceride (TG) after 14 days of treatment in ob/ob mice via oral gavage.
In test [15] the test system is Mus musculus. The experiment in a line: Compound was administered at a dose of 10 mg/kg/day to evaluate the percentage reduction in plasma triglyceride (TG) after 14 days of treatment in ob/ob mice via oral gavage.
Test [16] concerns Mus musculus. The experiment in a line: Compound was administered at a dose of 30 mg/kg/day to evaluate the percentage reduction in plasma triglyceride (TG) after 14 days of treatment in ob/ob mice via oral gavage.
In test [17] the test system is Mus musculus. The experiment in a line: Compound was administered at a dose of 30 mg/kg/day to evaluate the percentage reduction in plasma triglyceride (TG) after 6 days of treatment in db/db mice via oral gavage; Not significant. The class given is functional, organism-based. In outline: as §1
The test system of test [18] is Mus musculus. The test is described as follows: Compound was administered at a dose of 100 mg/kg/day to evaluate the percentage reduction in plasma triglyceride (TG) after 6 days of treatment in db/db mice via oral gavage; Not significant. The class given is functional, organism-based. In outline: as §1
Test [19] has as its system Mus musculus. The experiment in a line: Compound was administered at a dose of 20 mg/kg/day to evaluate the percentage reduction in plasma glucose(PG) after 14 days of treatment in db/db mice via oral gavage.
Test [20] deals with Mus musculus. The test is described as follows: Compound was administered at a dose of 20 mg/kg/day to evaluate the percentage reduction in plasma triglyceride (TG) after 14 days of treatment in db/db mice via oral gavage.
For test [21], the system named is Mus musculus. The experiment in a line: Compound was administered at a dose of 100 mg/kg/day to evaluate the percentage reduction in plasma glucose(PG) after 6 days of treatment in db/db mice via oral gavage; Not significant. Format: functional, organism-based. In short, it runs like this:
as §1

In the case of `O=C1NC(=O)C(Cc2ccc(OCC3CN(c4ccccn4)CCO3)cc2)S1` (stereo not drawn) [listing 1 of 2 here], in the test on Mus musculus [1], the Reduction was found to be 57.5%.
Take `Cc1cc(N2CCC[C@H]2COc2ccc(CC3SC(=O)[N-]C3=O)cc2)nc2ccccc12.[Na+]` (stereo partly drawn): the Reduction with Mus musculus [1] is recorded as 30.25%; in the test with Mus musculus [2], 58.5%.
Compound `O=C1[N-]C(=O)C(Cc2ccc(OC[C@@H]3CCCN3c3ccccn3)cc2)S1.[Na+]` (stereo partly drawn) displayed a Reduction in the test on Mus musculus [1] of 65.5%.
As for `O=C1NC(=O)C(Cc2ccc(OC[C@@H]3CCCN3c3ccccn3)cc2)S1` (stereo partly drawn), the Reduction is 52.25% with Mus musculus [1] and 65.5% with Mus musculus [2].
The like results for `O=C1[N-]C(=O)C(Cc2ccc(OC[C@@H]3CCCN3c3ccc4ccccc4n3)cc2)S1.[Na+]` (stereo partly drawn) were, in that order, 61.5% and 24.75%.
Take `O=C1[N-]C(=O)C(Cc2ccc(OCC3CN(c4ccccn4)CCO3)cc2)S1.[Na+]` (stereo not drawn): the Reduction with Mus musculus [1] was 63.5%; in the test with Mus musculus [2], 56.75%; in the test on Mus musculus [3], 30%; in the test on Mus musculus [4] it was 34.67%; with Mus musculus [5], 35.6%; in the test on Mus musculus [6], 66%. The Reduction in the test on Mus musculus [7] is 39.8%; in the test with Mus musculus [8] it was 39.25%; in the test on Mus musculus [9] it was 39%.
`Cl.O=C1NC(=O)/C(=C/c2ccc(OCC3CN(c4ccccn4)CCO3)cc2)S1` (stereo not drawn) returned a Reduction with Mus musculus [1] of 35.5%.
In the case of `O=C1[N-]C(=O)/C(=C/c2ccc(OC[C@@H]3CCCN3c3ccccn3)cc2)S1.[Na+]`, the Reduction with Mus musculus [1] worked out at 56.5%; in the test on Mus musculus [2], 56%.
The matching figures for `O=C1NC(=O)C(Cc2ccc(OC[C@@H]3CCCN3c3ccc4ccccc4n3)cc2)S1` (stereo partly drawn) [listing 1 of 2 here]: 72.25% and 49%.
As to `CN(CCOc1ccc(/C=C2\SC(=O)NC2=O)cc1)c1ccccn1`, the values for the Reduction in the test on Mus musculus [10] and with Mus musculus [11] were 55.5% and 35%, respectively.
In turn, `Cl.O=C1NC(=O)C(Cc2ccc(OC[C@@H]3CCCN3c3ccc4ccccc4n3)cc2)S1` (stereo partly drawn) came in with a Reduction in the test with Mus musculus [1] of 15.75%.
As to `O=C(O)/C=C\C(=O)O.O=C1NC(=O)/C(=C/c2ccc(OC[C@@H]3CCCN3c3ccccn3)cc2)S1`, the Reduction was 63.6% in the test on Mus musculus [1]; 66.4% in the test with Mus musculus [2]; 52.4% in the test on Mus musculus [3]; 12.75% in the test on Mus musculus [4]; 40.25% with Mus musculus [5]; 49.6% in the test with Mus musculus [6]. In addition, the Reduction in the test on Mus musculus [7] is 69.25%; with Mus musculus [12], 73%; with Mus musculus [13] it was 65.75%; in the test with Mus musculus [14] it was 59%; in the test on Mus musculus [8], 75%; with Mus musculus [9], 78.4%. The Reduction is recorded as 41.5% with Mus musculus [15] and 68.5% in the test with Mus musculus [16].
With `O=C1NC(=O)C(Cc2ccc(OC[C@@H]3CCCN3c3ccc4ccccc4n3)cc2)S1` (stereo partly drawn) [listing 2 of 2 here], in the test on Mus musculus [17], the Reduction entry was “Not significant”.
For the compound `O=C1NC(=O)/C(=C/c2ccc(OC[C@@H]3CCCN3c3ccc4ccccc4n3)cc2)S1`, the Reduction with Mus musculus [10] is 63.75%; with Mus musculus [18], “Not significant”.
In the case of `CN(CCOc1ccc(CC2SC(=O)NC2=O)cc1)c1ccccn1` (stereo in doubt; form 1) [ROSIGLITAZONE], the Reduction in the test with Mus musculus [1] (30 mg/kg) is on record as 64.6%; in the test on Mus musculus [2], 41%; in the test with Mus musculus [4], 41.6%; in the test on Mus musculus [6], 47.25%; in the test on Mus musculus [8], 47%; with Mus musculus [9], 35.25%.
In the case of `O=C1NC(=O)/C(=C\c2ccc(OC[C@@H]3CCCN3c3ccccn3)cc2)S1`, the figures for the Reduction in the test on Mus musculus [10] and in the test on Mus musculus [11] were 57% and 77.75%, respectively.
For `Cc1cc(N2CCC[C@H]2COc2ccc(CC3SC(=O)NC3=O)cc2)nc2ccccc12.Cl` (stereo partly drawn), the Reduction in the test with Mus musculus [1] was 25.25%; in the test on Mus musculus [2] it was 42%.
The matching figures for `Cc1cc(N2CCC[C@H]2COc2ccc(CC3SC(=O)NC3=O)cc2)nc2ccccc12` (stereo partly drawn): 40.5% and 66.25%.
Turning to `O=C1NC(=O)/C(=C/c2ccc(OCC3CN(c4ccccn4)CCO3)cc2)S1` (stereo not drawn) [listing 1 of 2 here], the Reduction result in the test on Mus musculus [17] is “Not significant”.
Regarding `O=C(O)/C=C\C(=O)O.O=C1NC(=O)C(Cc2ccc(OC[C@@H]3CCCN3c3ccccn3)cc2)S1` (stereo partly drawn), the Reduction in the test with Mus musculus [1] is on record as 62.5%; with Mus musculus [2], 44.75%; in the test on Mus musculus [4], 8.5%; in the test on Mus musculus [19] it was 41.25%; with Mus musculus [8], 41.5%; in the test on Mus musculus [20], 34.5%.
As to `O=C1NC(=O)/C(=C/c2ccc(OCCN3CCN(c4ccccn4)CC3)cc2)S1`, the values for the Reduction with Mus musculus [10] and in the test on Mus musculus [11] were 35.75% and 69.75%, respectively.
Take `Cc1cc(N2CCC[C@H]2COc2ccc(CC3SC(=O)NC3=O)cc2)nc2ccccc12.O=C(O)/C=C\C(=O)O` (stereo partly drawn): the Reduction with Mus musculus [2] is given as 53%.
In the case of `O=C1NC(=O)/C(=C/c2ccc(OC3CCN(c4ccccn4)CC3)cc2)S1`, the Reduction amounted to 38% with Mus musculus [10] and 40.25% in the test on Mus musculus [11].
The like results for `O=C1NC(=O)/C(=C/c2ccc(OCC3CN(c4ccccn4)CCO3)cc2)S1` (stereo not drawn) [listing 2 of 2 here] were, in that order, 55.25% and 52.5%.
With `O=C1NC(=O)/C(=C/c2ccc(OCC3CCN(c4ccccn4)CC3)cc2)S1`, the Reduction result in the test with Mus musculus [21] is “Not significant”; in the test with Mus musculus [11], 27.33%.
Consider `CN(CCOc1ccc(CC2SC(=O)NC2=O)cc1)c1ccccn1` (stereo in doubt; form 2) [ROSIGLITAZONE], for which the Reduction in the test with Mus musculus [1] (30 mg/kg) amounted to 35%; in the test with Mus musculus [2], 40.21%.
For the compound `Cl.O=C1NC(=O)C(Cc2ccc(OC[C@@H]3CCCN3c3ccccn3)cc2)S1` (stereo partly drawn), the Reduction with Mus musculus [1] and in the test with Mus musculus [2] was 50.5% in each case.
Take `Cl.O=C1NC(=O)/C(=C/c2ccc(OC[C@@H]3CCCN3c3ccccn3)cc2)S1`: the Reduction with Mus musculus [1] was 70.8%; in the test with Mus musculus [2] it was 31.7%; with Mus musculus [3], 18.8%; in the test with Mus musculus [4] it was 53.8%; in the test with Mus musculus [5] it was 50.2%; with Mus musculus [6], 61%. The Reduction is 42.4% in the test with Mus musculus [7]; 37.2% in the test with Mus musculus [12]; 46.6% in the test with Mus musculus [13]; 39.33% in the test with Mus musculus [14]; 43.8% in the test with Mus musculus [9]; 35% in the test with Mus musculus [15]. Also, the Reduction in the test with Mus musculus [16] worked out at 53%.
Consider `O=C1NC(=O)C(Cc2ccc(OCC3CN(c4ccccn4)CCO3)cc2)S1` (stereo not drawn) [listing 2 of 2 here], for which the Reduction entry with Mus musculus [17] was “Not significant”.
